Measured values from ChEMBL document CHEMBL1156217, “Antioxidant and antiproliferative activities of hydroxyl-substituted Schiff bases” (Bioorg Med Chem Lett, 2010).
Active and inactive are the calls of the source. No cut-off for these calls is given here.

What was measured:
HepG2 = experiment: Growth inhibition of human HepG2 cells after 72 hrs by sulforhodamine B assay; assay type: functional, cell-based; settings: HepG2, 72 h
[1] = Antioxidant activity assessed as galvinoxyl radical scavenging activity in methanol by UV-visible spectroscopy; assay type: functional
Outline: (§1)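 The rate constant k (M−1 s−1) came from the slope of pseudo-first-order kobs against compound concentration. Some rates were instead taken from second-order kinetics at a 1/1 compound/GO• ratio. Values are mean±SD of three determinations.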

[2] = Antioxidant activity assessed as galvinoxyl radical scavenging activity in ethyl acetate by UV-visible spectroscopy; assay type: functional; outline: as §1
[3] = Antioxidant activity assessed as against AAPH-induced oxidative damage of pBR322 plasmid DNA assessed as single strand breakage at 10 uM by gel electrophoresis; assay type: functional
Outline: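 Supercoiled pBR322 plasmid DNA (100 ng) incubated with AAPH and/or test compound in PBS, pH 7.4, at 37 °C for 60 min. Strand breakage was assessed by agarose gel electrophoresis as conversion of the supercoiled form to open-circular (single-strand break) and linear (double-strand break) DNA.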

[4] = Stability in PBS at pH 7.4 by UV-visible spectroscopy; assay type: physicochemical; settings: buffer
[5] = Stability in PBS at pH 7.4 by UV-visible spectroscopy in presence of HSA; assay type: physicochemical; settings: buffer

| Compound | IC50 (HepG2) | Stability [4] | Stability [5] | Activity [1] | Activity [2] | Activity [3] |
| --- | --- | --- | --- | --- | --- | --- |
| COc1ccc(/N=C/c2ccc(O)cc2)cc1 | > 300 µM |  |  | 2.48 M⁻¹ s⁻¹ | 1.1 M⁻¹ s⁻¹ |  |
| Oc1ccccc1/C=N/c1ccccc1 [2-((PHENYLIMINO)METHYL)PHENOL] | > 300 µM |  |  | 0.04 M⁻¹ s⁻¹ | 0.01 M⁻¹ s⁻¹ |  |
| Oc1ccc(/C=C/c2cc(O)cc(O)c2)cc1 [RESVERATROL] | 79.6 µM |  |  | 42 M⁻¹ s⁻¹ | 13.4 M⁻¹ s⁻¹ | Active |
| Oc1ccc(/N=C/c2ccccc2)cc1 [4-(BENZYLIDENEAMINO)PHENOL] | 108 µM |  |  | 120 M⁻¹ s⁻¹ | 31.9 M⁻¹ s⁻¹ |  |

Compounds with a lower IC50 (HepG2), results first:

| IC50 (HepG2) | Stability [4] | Stability [5] | Compound | Activity [1] | Activity [2] | Activity [3] |
| --- | --- | --- | --- | --- | --- | --- |
| 4.1 µM |  |  | COc1cc([C@@H]2c3cc4c(cc3[C@@H](O[C@@H]3O[C@@H]5CO[C@@H](C)O[C@H]5[C@H](O)[C@H]3O)[C@H]3COC(=O)[C@H]23)OCO4)cc(OC)c1O [ETOPOSIDE] |  |  |  |
| 5.6 µM | Unstable | Stable | Oc1ccc(/N=C/c2ccc(O)c(O)c2)cc1 | 14800 M⁻¹ s⁻¹ | 1080 M⁻¹ s⁻¹ | Active |
